# Screening results: PubChem, several laboratories
# HSV augment: enhancers of HSV replication in host cells, fold increase, host cell viability. HSV replication augmentation in cells. maximum fold increase. 220,000 compounds, 0.005% hits; in the data active = maximum fold increase above about 1.5; tested in PC3 cells
# ABCB6 inh MLPCN: ABCB6 transporter inhibitors, primary screen, K562-ABCB6 cells, flow cytometry, MLPCN library | ATP-binding cassette sub-family B member 6 (Homo sapiens), Q9NP58 | K562-ABCB6 porphyrin accumulation, 1 h; active compounds read low | AID 602162, 2011 | 360,000 compounds, 0.19% hits | fluorescence ratio to DMSO, % at 10 µM;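 active = fluorescence ratio to DMSO below 75%, the collection mean minus 3 SD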;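 note: signal is porphyrin accumulated inside mitochondria; lower ratio means ABCB6 inhibition with less porphyrin fluorescence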
# ABCB1 inh: ABCB1 efflux pump inhibitors, primary screen, cell-based, multiplex, flow cytometry, ABCG2 counter-screen; CCRF-Adr cells, JC-1 efflux; 190,000 compounds, 0.067% hits; ATP-dependent translocase ABCB1 (Homo sapiens), P08183; AID 1326, 2008; inhibition, % at 6.6 µM; in the data active = inhibition above about 40%;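 note: higher value means more JC-1 retained so stronger ABCB1 efflux block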
# ABCG2 block: ABCG2 efflux pump inhibitors, primary screen, multiplex with ABCB1, IgMXP3 cells, flow cytometry. JC-1 efflux. inhibition, % at 6.6 µM. 190,000 compounds, 0.1% hits. Broad substrate specificity ATP-binding cassette transporter ABCG2 (Homo sapiens), Q9UNQ0;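 active = inhibition above 80%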
#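 Measure – % inhibition of efflux relative to nicardipine and DMSO · Test system – ABCG2 IgMXP3 and barcoded ABCB1 CCRF-Adr cell mix · Control set – nicardipine as high control, DMSO as low control · Compound – one concentration, 6.6 µM final · Signal – flow cytometry of retained JC-1 fluorescence · Timing – 10 min exposure at 25 °C with rotation, no wash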
# Rad51 HR inh: human RAD51 strand exchange inhibitors, primary screen, biochemical, fluorescence | inhibition, % at 10 µM | AID 1385, 2008 | 200,000 compounds, 0.085% hits | DNA repair protein RAD51 homolog 1 (Homo sapiens), Q06609 | hRad51 DNA strand exchange, fluorescence dequenching;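 active = inhibition above 40% at the single screening dose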
#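 Material: Human Rad51 nucleoprotein filaments preassembled on unlabelled ssDNA | Also added: Labelled 47-mer dsDNA for strand exchange | Dosing: Single dose, 10 µM final compound | Schedule: 30-min compound preincubation and 15-min exchange, both room temperature | Technique: Fluorescence dequenching at 485/520 nm | Measure: Percent inhibition relative to plate controls and blanks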
# p97 ATPase inh: inhibitors of human p97 ATPase, primary screen, biochemical; inhibition, % at 8 µM; Transitional endoplasmic reticulum ATPase (Homo sapiens), P55072; 220,000 compounds, 0.42% hits; recombinant p97 ATPase, Kinase-Glo ATP luminescence, 3 h; in the data active = inhibition above about 15%
# ABCB6 inh CP1: ABCB6 transporter inhibitors, confirmation, K562-ABCB6 cells, flow cytometry, cherry pick 1; shares compounds with ABCB6 inh MLPCN; K562-ABCB6 porphyrin accumulation, 1 h; active compounds read low; ratio response (% of DMSO), % at 10 µM; 700 tested, under 10 active; AID 602430, 2012;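 active = repeat-averaged ratio response below 75% of DMSO, the collection mean minus 3 SD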;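 note: median porphyrin fluorescence at 575 nm with 488 nm excitation from mitochondria; lower ratio means less porphyrin signal so ABCB6 inhibition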
# Hits are given with their value; . = inactive; / = no result shown. A selection: hits, their analogues and other compounds. The true share with any hit is near 0.55%.
SMILES,HSV augment,ABCB6 inh MLPCN,ABCB1 inh,ABCG2 block,Rad51 HR inh,p97 ATPase inh,ABCB6 inh CP1
COc1cccc(C(=O)N2CCC[C@H]2C(=O)N2CCC[C@H]2C(=O)NCc2ccccn2)c1,/,.,/,/,/,/,/
Cc1cc(C)cc(CC(=O)N2CCC2(C)C(=O)NS(=O)(=O)c2ccc(Br)cc2)c1 (centres undefined),/,.,/,/,/,/,.
c1ccc(OCCNc2ccn3nc(-c4ccccc4)cc3n2)cc1,/,.,/,/,/,/,/
O=C1c2ccccc2/C(=C\C#Cc2ccccn2)N1c1ccccc1,/,.,/,/,/,/,/
COc1ccc(C(=O)Nc2nccs2)cc1[N+](=O)[O-],.,.,.,.,.,.,/
Cc1ccc(NC(=O)CN(C)C(=O)COC(=O)COc2ccc(C#N)cc2)cc1,/,.,/,/,/,/,/
Cc1ccc(C(=O)C2CCN(S(=O)(=O)c3c(C)noc3C)CC2)cc1,.,.,/,/,.,.,/
Cc1ccc(C(NC(=O)C2CCN(CCOc3ccccc3)CC2)c2ccccn2)cc1 (centres undefined),/,.,/,/,/,/,/
Cc1nn(-c2ccccc2Cl)c(Cl)c1/C=N/Nc1nc2ccccc2s1,.,66.0,.,.,.,.,.
Nc1nonc1-n1nncc1-c1ccccc1,.,6.0,.,.,.,.,.
O=C(COc1ccc(S(=O)(=O)NC2CCCCC2)cc1Cl)NCC1CCCO1 (centres undefined),.,.,.,.,.,.,/
Cc1cccc(C(O)c2ncc(-c3ccccc3Cl)[nH]2)c1C (centres undefined),/,.,/,/,/,/,/
Cc1ccsc1CNC(=O)C1(C)CCN1C(C)C (centres undefined),/,71,/,/,/,/,.
Cc1ccc2nc(NC(=O)C3=NN(c4ccccc4)C(=O)CC3)sc2c1,.,.,.,.,.,.,/
COC(=O)C(CCSC)NS(=O)(=O)c1ccc(Cl)cc1 (centres undefined),.,.,.,.,.,.,/
Cc1cn([C@H]2C[C@H](O)[C@@H](CNS(=O)(=O)N3CCCC3)O2)c(=O)[nH]c1=O,/,.,/,/,/,/,/
COc1ccccc1-c1cc2nc(NCCOc3ccccc3)ccn2n1,/,61,/,/,/,/,.
CC(=O)NC(C)(c1ccccc1)c1nc(-c2ccc(F)c(Cl)c2)cs1 (centres undefined),/,.,/,/,/,/,/
O=C(Nc1ccc(Cn2cccn2)cc1)c1ccc(COc2ccc(Br)cc2)cc1,.,72.0,.,.,.,.,.
Cc1coc2c1c(C)cc1oc(=O)c(CC(=O)NCC(=O)NCC(=O)O)c(C)c12,/,.,/,/,/,/,/
COc1cccc(CN(CC(=O)NCC2CCCO2)C(=O)CCC(=O)Nc2cc(C)on2)c1 (centres undefined),.,73,.,.,.,.,.
CNC(=O)c1c[nH]n2c(=O)c(Cc3ccccc3F)c(C)nc12,.,.,.,.,.,.,.
O=C(O)C1C2C=CC(C2)C1C(=O)Nc1cccc(F)c1 (centres undefined),.,58.0,.,.,.,.,.
CCc1nc2ccc(C(=O)NCCc3c[nH]c4ccccc34)cn2c1N(C=O)CCC(C)C,/,.,/,/,/,/,/
O=C(CSc1nnc(-c2ccccc2)n1Cc1ccccc1)N1CCOCC1,.,.,.,.,.,.,/
COCCNC(=O)c1ccc2c(c1)CCN2S(C)(=O)=O,.,.,.,.,/,.,/
Cc1cc(C)c(S(=O)(=O)N2CCN(C(=O)c3ccc(-n4nc(C)c(Cl)c4C)cc3)CC2)c(C)c1,/,.,/,/,/,/,/
CCOC(=O)c1cc2c(N)c(C(=O)c3cc(C#N)c(SC)nc3C)sc2nc1C,.,72.0,.,.,.,.,.
